The entries come from a sample that favours hits as a whole.
UPR XBP1 act = adaptive UPR (XBP1) activation | CHO-XBP1 luciferase reporter, IRE1-XBP1 UPR activation, luminescence; percent of tunicamycin response, DMSO as zero | activation, % at 20 µM | 330,000 compounds, 0.33% hits | AID 463104;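 active = versus positive control, 20 µM dose yields 30% or more activation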;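 also: 100% = tunicamycin at 10 µg/mL and 0% = DMSO only wells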
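Material: IRE1-XBP1 luciferase reporter CHO line / Quantity: one thousand reporter cells per well / Buffer or medium: F12 with 10% serum / Compound: 20 µM single concentration, DMSO 1% / Times: 6 h treatment, 37 °C / Detection: Steady-Glo luciferase glow luminescence, 10 min after reagent addition / Benchmarks: tunicamycin high, DMSO low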
CHOP inhibitor = inhibitors of CHOP induction in ER stress response. AID 2732. CHO-K1 CHOP-promoter luciferase, tunicamycin-induced, 15-18 h. 220,000 compounds, 3.8% hits. inhibition, % at 10 µM;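 active = compounds that reduced the stress-induced luciferase reporter signal by more than about 70% of percent inhibition, limit read from the data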;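 also: 0% = tunicamycin plus vehicle and 100% = wells without tunicamycin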
697 NFkB inh = inhibitors of the PMA/ionomycin-induced NF-kB reporter in 697 B cells. 330,000 compounds, 0.33% hits. 697 B-cell NF-kB luciferase reporter, 16 h. inhibition, % at 4 µM; in the data active = inhibition above about 35%
UPR CHOP act = apoptotic UPR (CHOP) activation. CHO-CHOP luciferase reporter, luminescence; percent of tunicamycin response over DMSO baseline. 330,000 compounds, 0.34% hits. activation, % at 10 µM;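 active = at 10 µM dose, activation of 40% or more, normalized to positive control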;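 also: 100% = tunicamycin at 10 µg/mL and 0% = DMSO alone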
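Assay system: CHO-CHOP cells, stable luciferase reporter of PERK-eIF2a-CHOP signalling / Buffer or medium: F12 plus 10% serum / Compound dosing: one dose, 10 µM in 0.5% DMSO / Times: 6 h compound treatment, 37 °C / Technique: luciferase luminescence / Read-out: % reporter activation, DMSO baseline versus tunicamycin full activation / Benchmarks: tunicamycin and DMSO controls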
Jurkat NFkB inh = inhibitors of the PMA/ionomycin-induced NF-kB reporter in Jurkat cells; inhibition, % at 4 µM; 330,000 compounds, 0.53% hits; PMA/ionomycin-induced NF-kB luciferase reporter, luminescence; AID 435003; in the data active = inhibition above about 50%
697 NFkB conf = inhibitors of the PMA/ionomycin-induced NF-kB reporter in 697 B cells, retest; 2,000 compounds, 35% hits; shares compounds with 697 NFkB inh; inhibition, % at 4 µM; AID 449746; 697 B-cell NF-kB luciferase, 16 h; in the data active = inhibition mostly above about 28%, no sharp cut-off; inactive = mostly below about 22%
The depositor's hits bear a star; i = inactive; nt = no result given.

SMILES | UPR XBP1 act | CHOP inhibitor | 697 NFkB inh | UPR CHOP act | Jurkat NFkB inh | 697 NFkB conf
O=C1N/C(=N\N=C\c2cccs2)SC1Cc1ccc(Cl)cc1Cl (configuration not stated) | 2.3 | 43.6 | -16.2 | 0.9 | 8.5 | nt
Cc1ccn2c(=O)nc(SCC(=O)c3ccccc3)nc2c1 | 1.1 | nt | -27.8 | 3.5 | -81.5 | nt
Cc1nc([N+](=O)[O-])c(Sc2nc3ccc([N+](=O)[O-])cc3[nH]2)n1Cc1ccccc1 | -3.1 | -28.9 | 36.2* | 0.6 | 4.7 | 29.7*
Cc1nnnn1CC(=O)Nc1ccccc1[N+](=O)[O-] | -1.4 | 17.7 | -0.8 | 0.1 | -8.4 | nt
COc1ccccc1-c1nnc(NC(=O)C(C)SC2=NCCS2)s1 (configuration not stated) | -0.7 | 57.1 | 17.2 | 1.9 | 1.2 | nt
Cc1ccc2cc(CN(Cc3ccccc3)Cc3nnnn3C3CCCC3)c(=O)[nH]c2c1 | -5.7 | 47.3 | 7.7 | 0.5 | 22.1 | nt
O=S(=O)(Nc1nccs1)c1ccc(NS(=O)(=O)c2c(F)cc(F)c(Cl)c2F)cc1 | -0.5 | nt | 9.7 | 0.1 | 9.6 | nt
CC(C)n1c(CSCc2ccc(Cl)cc2Cl)n[nH]c1=S | 0.3 | 19.1 | -8.3 | -1.4 | -3.9 | nt
CCCOc1ccccc1/C=C1\SC(N2CCCCC2)=NC1=O | 4.4 | nt | -299.7 | 3.5 | -57.3 | -286.9
NC(=S)N/N=C/c1ccccc1 | -0.3 | 5.5 | -9.9 | 0.5 | -6.2 | nt
CCc1ccccc1NC(=O)C1CCN(c2cnccn2)CC1 | -0.3 | nt | 10.9 | 1.9 | 10.6 | nt
Cc1ccc(C(=O)OCC(=O)c2cc(C)n(CC3CCCO3)c2C)cc1 (configuration not stated) | -2.2 | 1.7 | -15.9 | 3.8 | -54.9 | nt
O=C(CSc1n[nH]c(-c2ccncc2)n1)Nc1ccc(Cl)c(Cl)c1 | 0.5 | nt | 3.0 | 2.6 | 6.4 | nt
Cc1cccc2cc(CN(Cc3ccco3)C(=O)c3ccncc3)c(=O)[nH]c12 | -3.3 | 1.7 | 35.7* | -2.1 | -0.6 | -3.4
Cc1ccc2c(c1)C(c1ccncc1)=NNC(c1cccnc1)=N2 | -1.4 | -2.8 | 0.6 | 2.5 | -4.3 | nt
COc1ccc2[nH]cc(CCN=C3SCC(=O)N3C)c2c1 | -0.5 | -13.9 | -40.7 | -0.1 | -24.1 | nt
N#CCCN(C(=O)COC(=O)C1=NNC(=O)CC1)c1ccccc1 | 1.2 | nt | 4.2 | 1.9 | -0.9 | nt
Cn1c(C(C#N)C(=O)c2ccco2)nc2ccccc21 (configuration not stated) | 0.0 | 18.5 | -46.4 | 5.4 | -14.1 | nt
Cc1ccccc1NCc1ccccc1O | -0.7 | 32.6 | -12.0 | -0.3 | -4.6 | nt
COc1cc(/C(C)=N\NC(N)=S)cc(OC)c1OC | -1.5 | 19.7 | 40.2* | -0.4 | 8.9 | 40.5*
CCc1ccc(OCC(=O)Nc2ccc(-c3cc4ccccc4oc3=O)c(OC)c2)cc1 | -0.4 | 10.2 | -25.4 | 4.4 | 22.7 | nt
CC(C)NC(=O)c1ccc2c(=O)n(CC3CCCO3)c(=S)[nH]c2c1 (configuration not stated) | -0.7 | 4.6 | 35.6* | -1.5 | 0.2 | 0.0
COC(=O)c1cc(=O)n(Cc2ccc(OC)c(OC)c2)c(=Nc2ccc(F)cc2)s1 | 12.5 | 31.5 | 4.7 | 22.3 | 7.1 | nt
CCCCCCOC(=O)c1ccc(OC(=O)c2cccnc2)cc1 | 5.3 | 34.9 | -54.1 | 3.4 | -42.0 | nt
COc1cccc(NC(=O)N2CCC(C(=O)Nc3ccc(C)cc3C)CC2)c1 | -0.2 | 38.1 | 35.1* | -0.1 | 1.9 | 12.8
SMILES | UPR XBP1 act | CHOP inhibitor | 697 NFkB inh | UPR CHOP act | Jurkat NFkB inh | 697 NFkB conf
Oc1ccc(N=Nc2ccc3c(c2)OCCO3)c2ncccc12 | -2.4 | 56.7 | -152.8 | 6.9 | 27.5 | nt
CCOC(=O)Oc1c(OC)cc(C(=O)O[C@@H]2C[C@@H]3CN4CCc5c([nH]c6cc(OC)ccc56)[C@H]4C[C@@H]3[C@H](C(=O)OC)[C@H]2OC)cc1OC | -4.8 | nt | 36.9* | 7.3 | 11.1 | 25.5
COc1cc(/C=N/n2c(C3CCCCC3)n[nH]c2=S)ccc1O | -0.1 | nt | -8.4 | -1.8 | 13.2 | nt
N#Cc1ccc(CSc2nnc(-c3c[nH]c4ccccc34)n2-c2ccccc2)cc1 | 1.4 | 23.0 | -11.3 | -0.9 | -10.1 | nt
Fc1ccc(-c2nn3c(C4COc5ccccc5O4)nnc3s2)cc1 (configuration not stated) | 0.5 | -5.9 | -36.7 | 2.0 | -11.0 | nt
COc1ccc(NC(=O)N(C)C[C@H]2Oc3ccc(NS(=O)(=O)c4cccs4)cc3C(=O)N([C@@H](C)CO)C[C@@H]2C)cc1 | -2.1 | nt | -0.6 | -1.4 | 3.2 | nt
Cc1ccc(C(=O)N/N=C/c2nc3ccccc3n2C)cc1 | 2.0 | -9.3 | 38.7* | 2.7 | -15.3 | 19.9
CC(=O)Nc1ccc(C(=O)Cn2c3[n+](c4c(F)c(F)ccc42)CCCCC3)cc1 | -2.3 | -13.2 | 7.8 | 0.1 | 1.1 | nt
COc1ccccc1NS(=O)(=O)c1ccc(-c2cnc(C3CC3)o2)cc1 | 4.7 | nt | -25.5 | 0.7 | 48.3 | nt
c1ccc(CCNc2ncnc3ccccc23)cc1 | -1.4 | 61.0 | 49.1* | 3.1 | 37.3 | 29.0*
Clc1ccc(Oc2nc(Oc3ccc(Cl)cc3)nc(N3CCOCC3)n2)cc1 | 1.9 | 32.1 | -7.1 | 1.7 | -12.3 | nt
COc1ccc(OC)c(CCNC(=O)C(C)n2nc(C)c3c(C)n(-c4ccc(C)cc4)nc3c2=O)c1 (configuration not stated) | -6.6 | nt | 40.0* | -1.3 | 48.7 | 86.6*
COc1ccc(CC(=O)Nc2ccc(N3CCOCC3)cc2)cc1S(=O)(=O)N1CCOCC1 | -2.3 | -5.8 | 38.6* | 0.4 | 4.5 | -7.3
O=C(CCl)N1CCN(S(=O)(=O)c2ccc3c(c2)CCC3)CC1 | -7.6 | nt | 37.5* | -7.1 | 4.3 | 37.6*
O=C(NCC(=O)N1CC(O)CC1C(=O)N1CCCC1C(=O)OCc1ccccc1)OCc1ccccc1 (configuration not stated) | 2.9 | 7.5 | -3.2 | -1.0 | 7.3 | nt
CCn1nc(C(=O)NNS(=O)(=O)c2ccc(C)cc2)c2ccccc2c1=O | -1.3 | nt | 20.5 | 0.0 | -4.6 | nt
CCC(=O)Nc1nonc1-c1nc2ccccc2n1Cc1ccccc1 | -0.8 | -2.7 | -9.7 | -1.7 | -0.8 | nt
Cc1nn(-c2ccccc2)c(C)c1/C=N/n1c(-c2ccncc2)n[nH]c1=S | 2.0 | 4.7 | -186.4 | 0.9 | 8.6 | nt
COc1cccc(O)c1CN1CCC(C(=O)Nc2ccc(Oc3cccnc3)cc2)CC1 | -5.5 | nt | -19.7 | -0.8 | -5.5 | nt
COc1ccccc1-c1nc(C#N)c(N2CCN(c3ccccc3)CC2)o1 | -1.4 | -27.4 | 36.6* | 0.4 | 10.8 | 18.8

From PubChem
